Measurements pooled from the literature.
Compare with care: the assays were run in different laboratories.
Observed: microbial growth

For `O=C(Nc1ccc(N2CCOCC2)cc1)Nc1ccc(Cl)c(C(F)(F)F)c1`, the MIC was over 100 µM (Staphylococcus aureus; NCTC8325; 24 h).
The MIC of `CC1=NN(CNc2ccc(C(=O)O)cc2)C(=O)C1=NNn1c(-c2ccccc2)nc2ccccc2c1=O` is reported as 50.5 µM (Micrococcus luteus; broth dilution; 24 h).
With `O=C1c2ccccc2-c2n[nH]c3cccc1c23` the MIC was over 30 µM (Staphylococcus aureus; NCTC8325).
`CC1=NN(CNC(=O)c2ccccc2)C(=O)C1=NNn1c(-c2ccccc2)nc2ccccc2c1=O` gave an MIC of 51.9 µM (Micrococcus luteus; broth dilution; 24 h).
With `O=C1NC(=S)S/C1=C\c1ccc(-c2ccc(N(c3ccccc3)c3ccccc3)cc2)c2ccccc12` the MIC was 250 µg/mL (Micrococcus luteus; broth dilution; ATCC10240).
The MIC of `O=C(Nc1ccc(Cc2ccccc2)cc1)Nc1ccc(Cl)c(C(F)(F)F)c1` is reported as 1 µM (Staphylococcus aureus; NCTC8325; 24 h).
`O=c1[nH]c(NCc2ccc(Cl)c(Cl)c2)nc2ncn(CCN3CCOCC3)c12` gave an MIC of 4 µg/mL (Lactobacillus acidophilus; agar dilution; 48 h).
The MIC of `CC1=NN(CNc2ccccc2[N+](=O)[O-])C(=O)C1=NNn1c(-c2ccccc2)nc2ccccc2c1=O` is reported as 50.4 µM (Micrococcus luteus; broth dilution; 24 h).
For `CCc1cc(Nc2cc(=O)n(CCCCO)c(=O)[nH]2)ccc1C`, the MIC was 32 µg/mL (Lactobacillus acidophilus; agar dilution; 48 h).
`O=C1NC(=S)N/C1=C\c1c2ccccc2c(-c2ccc(N(c3ccccc3)c3ccccc3)cc2)c2ccccc12` has an MIC of over 1000 µg/mL (Micrococcus luteus; broth dilution; ATCC10240).
For `CC[C@H](Nc1ncnc2nc[nH]c12)c1nc2cccc(F)c2c(=O)n1-c1ccccc1`, the MIC was over 30 µM (Staphylococcus aureus; NCTC8325).
For `O=C1NC(=S)N/C1=C\c1ccc(-c2ccc(N(c3ccccc3)c3ccccc3)cc2)cc1`, the MIC was 62.5 µg/mL (Micrococcus luteus; broth dilution; ATCC10240).
`CN[C@H](CC(C)C)C(=O)N[C@H]1C(=O)N[C@@H](CC(N)=O)C(=O)N[C@H]2C(=O)N[C@H]3C(=O)N[C@H](C(=O)N[C@H](C(=O)O)c4cc(O)cc(O)c4-c4cc3ccc4O)[C@H](O)c3ccc(c(Cl)c3)Oc3cc2cc(c3O[C@@H]2O[C@H](CO)[C@@H](O)[C@H](O)[C@H]2O[C@H]2C[C@](C)(N)[C@H](O)[C@H](C)O2)Oc2ccc(cc2Cl)[C@H]1O` has an MIC of 1 µM (Staphylococcus aureus; NCTC8325).
For `O=C(O)CN1C(=O)/C(=C/c2ccc(-c3ccc(N(c4ccccc4)c4ccccc4)cc3)c3ccccc23)SC1=S`, the MIC was 31.3 µg/mL (Micrococcus luteus; broth dilution; ATCC10240).
`CC1(C)S[C@@H]2[C@H](NC(=O)[C@H](N)c3ccccc3)C(=O)N2[C@H]1C(=O)O` gave an MIC of 0.25 µg/mL (Bifidobacterium longum; broth dilution; ATCCBAA999).
For `O=C1NN=C(N=Cc2ccc(O)cc2O)C1=NNn1c(-c2ccccc2)nc2ccccc2c1=O`, the MIC was 53.5 µM (Micrococcus luteus; broth dilution; 24 h).
The MIC of `O=C1NC(=S)S/C1=C\c1c2ccccc2c(-c2ccc(N(c3ccccc3)c3ccccc3)cc2)c2ccccc12` is reported as over 1000 µg/mL (Micrococcus luteus; broth dilution; ATCC10240).
